# Key:
# [1] = biological target: T1, Serine/threonine-protein kinase Chk1 (Homo sapiens, UniProt O14757); experiment: Inhibitory activity against Chk1
# T1 sequence (O14757 whole entry): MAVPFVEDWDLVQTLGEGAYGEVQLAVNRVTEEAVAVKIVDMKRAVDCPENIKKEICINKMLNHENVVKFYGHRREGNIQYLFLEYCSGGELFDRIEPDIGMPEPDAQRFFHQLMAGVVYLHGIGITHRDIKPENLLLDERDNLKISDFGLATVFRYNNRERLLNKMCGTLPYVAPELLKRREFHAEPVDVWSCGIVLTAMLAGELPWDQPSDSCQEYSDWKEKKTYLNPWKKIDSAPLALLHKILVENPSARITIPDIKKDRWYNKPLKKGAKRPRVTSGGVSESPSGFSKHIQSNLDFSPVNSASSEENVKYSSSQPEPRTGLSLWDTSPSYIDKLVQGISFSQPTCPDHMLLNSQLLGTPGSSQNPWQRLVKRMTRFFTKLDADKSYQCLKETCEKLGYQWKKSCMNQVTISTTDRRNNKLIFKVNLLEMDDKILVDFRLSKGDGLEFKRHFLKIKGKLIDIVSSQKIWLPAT
# HeLa [2] = experiment: Antiproliferative activity against human HeLa cells by MTS assay; assay type: functional, cell-based
# Outline: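 p53-deficient human cervical cancer HeLa cells were treated with the test compound alone over varying concentrations. Proliferation was read out by MTS, and the antiproliferative EC50 was determined.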
# HeLa [3] = experiment: Antiproliferative activity against human HeLa cells by MTS assay in the presence of doxorubicin; assay type: functional, cell-based
# [4] = biological target: Serine/threonine-protein kinase Chk2 (Homo sapiens, UniProt O96017); experiment: Inhibitory activity against Chk2
# Chain of Serine/threonine-protein kinase Chk2 (O96017 whole entry): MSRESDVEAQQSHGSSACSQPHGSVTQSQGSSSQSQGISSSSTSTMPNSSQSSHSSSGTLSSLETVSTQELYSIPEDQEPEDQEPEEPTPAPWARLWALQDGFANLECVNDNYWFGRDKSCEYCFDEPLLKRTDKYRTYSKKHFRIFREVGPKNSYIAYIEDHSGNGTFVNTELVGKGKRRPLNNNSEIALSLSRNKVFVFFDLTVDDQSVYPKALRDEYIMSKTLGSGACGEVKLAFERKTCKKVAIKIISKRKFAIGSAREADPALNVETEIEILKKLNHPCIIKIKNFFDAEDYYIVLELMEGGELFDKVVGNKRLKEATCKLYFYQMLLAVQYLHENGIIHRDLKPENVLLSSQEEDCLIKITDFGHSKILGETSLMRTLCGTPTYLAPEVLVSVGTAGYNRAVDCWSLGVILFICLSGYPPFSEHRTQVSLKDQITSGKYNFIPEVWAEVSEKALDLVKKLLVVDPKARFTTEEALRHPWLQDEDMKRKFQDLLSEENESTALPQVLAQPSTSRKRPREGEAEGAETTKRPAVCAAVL
# [5] = biological target: Cyclin-dependent kinase 1 (Homo sapiens, UniProt P06493); experiment: Inhibitory activity against CDC2
# Chain of Cyclin-dependent kinase 1 (P06493 whole entry): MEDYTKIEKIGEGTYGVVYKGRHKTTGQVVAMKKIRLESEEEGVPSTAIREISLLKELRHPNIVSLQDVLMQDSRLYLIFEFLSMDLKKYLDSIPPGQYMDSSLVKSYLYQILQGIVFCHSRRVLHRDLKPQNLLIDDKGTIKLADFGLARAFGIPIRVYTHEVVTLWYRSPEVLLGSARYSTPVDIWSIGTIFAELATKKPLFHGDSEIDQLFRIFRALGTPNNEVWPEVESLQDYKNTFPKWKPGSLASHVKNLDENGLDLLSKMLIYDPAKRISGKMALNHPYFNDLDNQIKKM
# Casein kinase II = Casein kinase II (Homo sapiens, UniProt P19784+P67870+P68400); experiment: Inhibitory activity against CK2; assay type: protein-complex assay
# Chain of Casein kinase II (P67870 whole entry): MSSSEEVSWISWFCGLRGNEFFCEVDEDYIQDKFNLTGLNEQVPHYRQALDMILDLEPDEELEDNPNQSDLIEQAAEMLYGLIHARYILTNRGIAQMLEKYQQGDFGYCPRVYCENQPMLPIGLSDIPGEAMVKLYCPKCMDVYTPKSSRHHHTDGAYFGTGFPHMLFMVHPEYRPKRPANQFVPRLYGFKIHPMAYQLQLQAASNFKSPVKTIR
# Chain of Casein kinase II (P68400 whole entry): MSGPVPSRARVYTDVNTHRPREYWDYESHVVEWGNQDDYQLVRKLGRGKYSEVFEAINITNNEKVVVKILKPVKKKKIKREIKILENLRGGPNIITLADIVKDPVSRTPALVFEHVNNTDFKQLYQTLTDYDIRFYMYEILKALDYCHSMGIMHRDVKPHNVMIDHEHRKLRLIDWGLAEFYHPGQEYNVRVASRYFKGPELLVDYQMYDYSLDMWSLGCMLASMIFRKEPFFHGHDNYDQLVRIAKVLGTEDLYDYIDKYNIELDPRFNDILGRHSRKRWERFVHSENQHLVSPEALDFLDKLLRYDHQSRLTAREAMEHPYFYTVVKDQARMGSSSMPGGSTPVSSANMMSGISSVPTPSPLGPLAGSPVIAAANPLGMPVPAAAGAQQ
# Chain of Casein kinase II (P19784 whole entry): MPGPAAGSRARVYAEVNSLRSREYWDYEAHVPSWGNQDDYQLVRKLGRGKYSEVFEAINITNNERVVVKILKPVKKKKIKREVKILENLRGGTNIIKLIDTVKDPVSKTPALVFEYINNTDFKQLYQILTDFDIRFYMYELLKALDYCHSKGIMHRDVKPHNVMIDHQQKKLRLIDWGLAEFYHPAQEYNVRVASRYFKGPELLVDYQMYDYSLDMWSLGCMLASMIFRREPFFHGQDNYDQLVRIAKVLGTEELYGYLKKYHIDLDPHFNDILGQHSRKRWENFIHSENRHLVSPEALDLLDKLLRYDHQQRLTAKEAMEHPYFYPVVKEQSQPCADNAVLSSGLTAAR
# [6] = biological target: MAP kinase-activated protein kinase 2 (Homo sapiens, UniProt P49137); experiment: Inhibitory activity against MAPKAP2
# Chain of MAP kinase-activated protein kinase 2 (P49137 whole entry): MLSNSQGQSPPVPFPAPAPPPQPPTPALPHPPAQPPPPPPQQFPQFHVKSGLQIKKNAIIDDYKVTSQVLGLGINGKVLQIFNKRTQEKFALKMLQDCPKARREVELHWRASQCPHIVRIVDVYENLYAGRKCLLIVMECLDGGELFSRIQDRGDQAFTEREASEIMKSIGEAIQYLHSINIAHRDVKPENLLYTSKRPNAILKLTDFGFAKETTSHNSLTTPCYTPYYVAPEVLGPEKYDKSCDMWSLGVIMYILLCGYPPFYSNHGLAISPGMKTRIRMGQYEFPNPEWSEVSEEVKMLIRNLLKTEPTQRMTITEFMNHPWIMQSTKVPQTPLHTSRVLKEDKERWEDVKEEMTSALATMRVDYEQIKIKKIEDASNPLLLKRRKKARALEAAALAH
# [7] = biological target: T2, Serine/threonine-protein kinase Sgk1 (Homo sapiens, UniProt O00141); experiment: Inhibitory activity against SGK
# T2 sequence (O00141 whole entry): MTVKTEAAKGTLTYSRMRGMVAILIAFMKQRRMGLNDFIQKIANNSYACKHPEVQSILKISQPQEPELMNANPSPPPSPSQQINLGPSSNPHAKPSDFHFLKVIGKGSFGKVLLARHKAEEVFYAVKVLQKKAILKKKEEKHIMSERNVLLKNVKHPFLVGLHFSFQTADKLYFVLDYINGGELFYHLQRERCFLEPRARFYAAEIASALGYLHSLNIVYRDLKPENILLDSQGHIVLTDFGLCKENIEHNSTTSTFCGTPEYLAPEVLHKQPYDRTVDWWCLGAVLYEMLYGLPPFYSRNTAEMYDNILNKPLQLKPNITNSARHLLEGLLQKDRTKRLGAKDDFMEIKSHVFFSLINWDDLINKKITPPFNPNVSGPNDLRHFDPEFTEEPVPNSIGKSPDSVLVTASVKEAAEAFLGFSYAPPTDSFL
# [8] = biological target: Proto-oncogene tyrosine-protein kinase Src (Homo sapiens, UniProt P12931); experiment: Inhibitory activity against SRC
# Chain of Proto-oncogene tyrosine-protein kinase Src (P12931 2-536 limits assumed): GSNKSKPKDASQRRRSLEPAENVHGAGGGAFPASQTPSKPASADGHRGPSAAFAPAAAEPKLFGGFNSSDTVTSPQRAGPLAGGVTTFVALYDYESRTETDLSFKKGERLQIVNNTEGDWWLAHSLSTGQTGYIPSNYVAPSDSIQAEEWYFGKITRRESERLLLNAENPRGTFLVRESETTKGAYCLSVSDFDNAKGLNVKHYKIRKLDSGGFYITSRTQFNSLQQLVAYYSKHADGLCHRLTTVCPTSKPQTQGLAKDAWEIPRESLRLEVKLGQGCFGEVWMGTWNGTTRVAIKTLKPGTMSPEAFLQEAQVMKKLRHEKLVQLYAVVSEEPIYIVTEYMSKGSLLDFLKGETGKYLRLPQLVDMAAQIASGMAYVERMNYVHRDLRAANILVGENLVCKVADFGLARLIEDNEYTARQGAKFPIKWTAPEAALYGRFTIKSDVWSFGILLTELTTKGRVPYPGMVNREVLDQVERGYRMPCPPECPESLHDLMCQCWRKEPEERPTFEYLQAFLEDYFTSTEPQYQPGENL
# [9] = biological target: Epidermal growth factor receptor (Homo sapiens, UniProt P00533); experiment: Inhibitory activity against EGFR
# [10] = biological target: Protein kinase C gamma type (Homo sapiens, UniProt P05129); experiment: Inhibitory activity against PKC gamma
# [11] = biological target: Protein kinase C delta type (Homo sapiens, UniProt Q05655); experiment: Inhibitory activity against PKC delta
# Angiopoietin-1 receptor = Angiopoietin-1 receptor (Homo sapiens, UniProt Q02763); experiment: Inhibitory activity against Tie2
# Chain of Angiopoietin-1 receptor (Q02763 whole entry): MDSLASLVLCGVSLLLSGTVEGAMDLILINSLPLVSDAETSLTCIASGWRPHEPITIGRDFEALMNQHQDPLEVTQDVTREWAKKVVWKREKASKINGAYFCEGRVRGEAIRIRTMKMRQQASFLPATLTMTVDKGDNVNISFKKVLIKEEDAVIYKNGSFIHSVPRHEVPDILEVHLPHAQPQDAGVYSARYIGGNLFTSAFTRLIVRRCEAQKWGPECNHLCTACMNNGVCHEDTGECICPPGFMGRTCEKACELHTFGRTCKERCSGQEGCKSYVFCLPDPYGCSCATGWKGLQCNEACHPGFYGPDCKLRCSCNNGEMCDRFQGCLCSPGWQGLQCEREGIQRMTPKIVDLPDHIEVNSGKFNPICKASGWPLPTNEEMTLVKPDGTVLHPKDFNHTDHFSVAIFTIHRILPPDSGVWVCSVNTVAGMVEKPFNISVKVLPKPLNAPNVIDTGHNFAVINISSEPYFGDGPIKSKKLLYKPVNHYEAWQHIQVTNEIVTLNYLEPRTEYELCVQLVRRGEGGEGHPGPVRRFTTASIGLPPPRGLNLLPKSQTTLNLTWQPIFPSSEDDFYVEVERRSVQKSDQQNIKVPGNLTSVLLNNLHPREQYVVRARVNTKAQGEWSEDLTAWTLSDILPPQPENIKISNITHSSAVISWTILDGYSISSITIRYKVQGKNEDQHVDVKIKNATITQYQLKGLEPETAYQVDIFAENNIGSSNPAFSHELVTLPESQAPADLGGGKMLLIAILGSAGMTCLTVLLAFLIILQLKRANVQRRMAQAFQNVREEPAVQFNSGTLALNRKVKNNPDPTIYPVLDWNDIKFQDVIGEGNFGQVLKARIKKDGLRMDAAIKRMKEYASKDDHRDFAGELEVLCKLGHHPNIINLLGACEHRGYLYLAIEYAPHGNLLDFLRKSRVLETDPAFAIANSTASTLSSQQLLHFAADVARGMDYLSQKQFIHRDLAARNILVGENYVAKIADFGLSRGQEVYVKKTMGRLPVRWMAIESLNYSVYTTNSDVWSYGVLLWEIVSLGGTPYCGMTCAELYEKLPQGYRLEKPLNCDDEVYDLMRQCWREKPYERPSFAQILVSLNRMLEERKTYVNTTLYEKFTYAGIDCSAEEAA
smiles,measurement,setting,value
COc1cc(-c2ccc3c(c2)NC(=O)/C3=C\c2cc[nH]c2)ccc1O,IC50,[1],25 nM
COc1cc(-c2ccc3c(c2)/C(=C/c2c[nH]c4ccccc24)C(=O)N3)ccc1O,IC50,[1],> 50000 nM
COc1cc(O)ccc1-c1ccc2c(c1)NC(=O)/C2=C\c1cc[nH]c1,IC50,[1],10 nM
COc1cc(-c2ccc3c(c2)NC(=O)/C3=C\C2CCCN2)ccc1O (stereo unspecified),IC50,[1],3970 nM
O=C1Nc2cc(-c3ccc(O)cc3)ccc2/C1=C/c1cc[nH]c1,IC50,[1],29 nM
COc1cc(-c2ccc3c(c2)NC(=O)/C3=C\c2[nH]c(C)cc2C(C)C)ccc1O,IC50,[1],3460 nM
COc1cc(-c2ccc3c(c2)/C(=C/c2c[nH]c4c(C)cccc24)C(=O)N3)ccc1O,IC50,[1],3460 nM
COC(=O)CCc1c(C)[nH]c(/C=C2\C(=O)Nc3cc(-c4ccc(O)c(OC)c4)ccc32)c1C,IC50,[1],75 nM
COc1cc(-c2ccc3c(c2)NC(=O)/C3=C\c2[nH]c(C)cc2C)ccc1O,IC50,[1],120 nM
COc1cc(-c2ccc3c(c2)NC(=O)/C3=C\c2[nH]c(C)cc2-c2ccccc2)ccc1O,IC50,[1],> 10000 nM
O=C1Nc2cc(-c3ccc(OC(F)(F)F)cc3)ccc2/C1=C/c1cc[nH]c1,IC50,[1],> 10000 nM
COc1cc(-c2ccc3c(c2)NC(=O)/C3=C\c2c[nH]c3ccccc23)ccc1O,IC50,[1],92 nM
COc1cc(-c2ccc3c(c2)NC(=O)/C3=C\c2c[nH]c3nc(C#N)ccc23)ccc1O,IC50,[1],445 nM
COc1cc(-c2ccc3c(c2)NC(=O)/C3=C\c2c[nH]c3ncccc23)ccc1O,EC50,HeLa [2],10 nM
same,EC50,HeLa [3],180 nM
same,IC50,[1],4 nM
same,IC50,[4],22700 nM
same,IC50,[5],454 nM
same,IC50,Casein kinase II,41700 nM
same,IC50,[6],> 50000 nM
same,IC50,[7],> 50000 nM
same,IC50,[8],2380 nM
COc1cc(-c2ccc3c(c2)NC(=O)/C3=C\c2cccc(OC)c2OC)ccc1O,IC50,[1],> 50000 nM
Cc1ccc(-c2ccc3c(c2)NC(=O)/C3=C\c2cc[nH]c2)cc1,IC50,[1],> 10000 nM
COc1cc(-c2ccc3c(c2)/C(=C/c2ccc[nH]2)C(=O)N3)ccc1O,IC50,[1],2840 nM
O=C1Nc2cc(-c3ccc(F)c(F)c3)ccc2/C1=C/c1cc[nH]c1,IC50,[1],> 10000 nM
COc1cc(-c2ccc3c(c2)/C(=C/c2cccc(OC)c2OC)C(=O)N3)ccc1O,IC50,[1],> 50000 nM
Nc1ccc(-c2ccc3c(c2)NC(=O)/C3=C\c2cc[nH]c2)cc1,IC50,[1],1030 nM
COc1cc(-c2ccc3c(c2)NC(=O)/C3=C\c2[nH]c(C)c(CN(C)C)c2C(C)C)ccc1O,IC50,[1],1280 nM
COc1cc(-c2ccc3c(c2)NC(=O)/C3=C\c2[nH]c(C)c(CCO)c2C)ccc1O,IC50,[1],47 nM
COc1cc(-c2ccc3c(c2)NC(=O)/C3=C\c2ncc[nH]2)ccc1O,IC50,[1],18 nM
same,IC50,[4],14600 nM
same,IC50,[5],251 nM
same,IC50,[9],> 50000 nM
same,IC50,[10],> 50000 nM
same,IC50,[11],> 50000 nM
same,IC50,[7],1500 nM
same,IC50,[8],> 50000 nM
same,IC50,Angiopoietin-1 receptor,23300 nM
COc1cc(-c2ccc3c(c2)NC(=O)/C3=C\c2c[nH]c3c(C)cccc23)ccc1O,IC50,[1],1310 nM
COc1cc(-c2ccc3c(c2)NC(=O)/C3=C\c2cc[nH]c2)cc(OC)c1OC,IC50,[1],> 10000 nM
COc1cc(-c2ccc3c(c2)NC(=O)/C3=C\c2ccc[nH]2)ccc1O,IC50,[4],21700 nM
same,IC50,[5],> 50000 nM
same,IC50,Casein kinase II,> 50000 nM
same,IC50,[9],> 50000 nM
same,IC50,[6],> 50000 nM
same,IC50,[10],> 50000 nM
same,IC50,[11],> 50000 nM
same,IC50,[7],> 50000 nM
same,IC50,[8],> 50000 nM
same,IC50,Angiopoietin-1 receptor,> 50000 nM
